Source: ChEMBL document CHEMBL3632502, “Bivalent ligands incorporating curcumin and diosgenin as multifunctional compounds against Alzheimer's disease” (Bioorg Med Chem, 2015)
Activity calls are given as the source filed them. The rule behind the calls is not given here.

Key:
MC65 [1] = test: (§1) Neuroprotective activity against tetracycline deficiency-mediated cell viability loss in human MC65 cells at 1 uM after 72 hrs by MTT assay relative to control; format: functional
Summary of the method: (§2)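 MC65 cells washed twice in PBS, seeded in Opti-MEM at 4×10^4 cells/well, treated at 37 °C under +TC or −TC for 72 h. MTT (5 mg/mL in PBS) added for 4 h, formazan dissolved in DMSO, A570 read. Viability expressed as percent of +TC control; EC50 from concentration series, SEM.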

[2] = as §1; format: functional; summary of the method: as §2
[3] = Metal chelating activity assessed as compound-Cu2+ complex formation at 50 uM after 10 mins by UV-vis spectra analysis; format: physicochemical
Summary of the method: (§3)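 Compound (50 μM) mixed with CuSO4, FeCl2 or ZnCl2 (50 μM) in deionized water, kept 10 min at room temperature, then UV absorption spectrum recorded from 200 to 600 nm.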

[4] = Metal chelating activity assessed as compound-Fe2+ complex formation at 50 uM after 10 mins by UV-vis spectra analysis; format: physicochemical; summary of the method: as §3
MC65 [5] = test: Effect on tetracycline deficiency-induced total amyloid beta42 level in human MC65 cells at 0.1 to 1 uM after 48 hrs by ELISA; format: functional, cell-based
Summary of the method: (§4)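 MC65 cells in Opti-MEM (4×10^4 cells/well) treated at 37 °C under +TC or −TC for 48 h. Conditioned medium captured on BNT77-coated plates overnight at 4 °C, detected with HRP-BA27 (Aβ40) or HRP-BC05 (Aβ42) for 1 h at room temperature, TMB 30 min, A450. Values in pM from Aβ standard calibration curves.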

MC65 [6] = test: Antioxidant activity in human MC65 cells assessed as decrease in tetracycline deficiency-mediated reactive oxygen species formation at 0.3 uM after 48 hrs by DCFH-DA probe-based flow cytometric analysis; format: functional, cell-based
Summary of the method: (§5)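 MC65 cells washed in PBS, resuspended in Opti-MEM, seeded at 2×10^6 cells/well, treated at 37 °C with or without TC (1 μg/mL in culture medium) for 48 h. Harvested cells washed in cold PBS, loaded with 25 μM DCFH-DA in PBS for 1 h in the dark, and analysed by flow cytometry. Fluorescence expressed as percent of control.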

MC65 [7] = test: Effect on tetracycline deficiency-induced total amyloid beta40 level in human MC65 cells at 0.1 to 1 uM after 48 hrs by ELISA; format: functional, cell-based; summary of the method: as §4
[8] = target: Amyloid-beta precursor protein (Homo sapiens) (UniProt P05067); test: Inhibition of amyloid beta42 (unknown origin) aggregation after 48 hrs by ThT assay
Summary of the method: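 Aβ42 (25 μM in PBS pH 7.4, 9 μL) mixed with 1 μL of compound in DMSO (0.01–100 μM solutions), triplicates with solvent control, incubated dark at room temperature 48 h. Then 5 μM ThT in 50 mM glycine pH 8.0 added; fluorescence read at ex 446/em 490 nm, with no-ThT background subtracted.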

[9] = target: Amyloid-beta precursor protein (Homo sapiens) (UniProt P05067); test: Binding affinity to amyloid beta in human MC65 cells assessed as inhibition of tetracycline deficiency-induced amyloid beta oligomerization after 48 hrs by Western blot analysis; format: cell-based
Summary of the method: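 MC65 cells in Opti-MEM (2×10^6 cells/well) treated at 37 °C under +TC or −TC for 48 h, then lysed by sonication in Tricine buffer. Supernatant protein (20.0 μg, Bradford-quantified) run on Tris-Tricine SDS-PAGE and blotted to PVDF. Probed with 6E10 overnight at 4 °C, HRP secondary, chemiluminescence; α-tubulin loading control. Total oligomers quantified, n=6, SEM.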

[10] = Neuroprotective activity against tetracycline deficiency-mediated cell viability loss in human MC65 cells after 72 hrs by MTT assay; format: functional, cell-based; conditions: MC65, 72 h; summary of the method: as §2
[11] = Metal chelating activity assessed as compound-Zn2+ complex formation at 50 uM after 10 mins by UV-vis spectra analysis; format: physicochemical; summary of the method: as §3
MC65 [12] = test: Antioxidant activity in human MC65 cells assessed as decrease in tetracycline deficiency-mediated reactive oxygen species formation at 0.1 uM after 48 hrs by DCFH-DA probe-based flow cytometric analysis; format: functional, cell-based; summary of the method: as §5

Amyloid-beta precursor protein (Homo sapiens), sequence (P05067 whole entry): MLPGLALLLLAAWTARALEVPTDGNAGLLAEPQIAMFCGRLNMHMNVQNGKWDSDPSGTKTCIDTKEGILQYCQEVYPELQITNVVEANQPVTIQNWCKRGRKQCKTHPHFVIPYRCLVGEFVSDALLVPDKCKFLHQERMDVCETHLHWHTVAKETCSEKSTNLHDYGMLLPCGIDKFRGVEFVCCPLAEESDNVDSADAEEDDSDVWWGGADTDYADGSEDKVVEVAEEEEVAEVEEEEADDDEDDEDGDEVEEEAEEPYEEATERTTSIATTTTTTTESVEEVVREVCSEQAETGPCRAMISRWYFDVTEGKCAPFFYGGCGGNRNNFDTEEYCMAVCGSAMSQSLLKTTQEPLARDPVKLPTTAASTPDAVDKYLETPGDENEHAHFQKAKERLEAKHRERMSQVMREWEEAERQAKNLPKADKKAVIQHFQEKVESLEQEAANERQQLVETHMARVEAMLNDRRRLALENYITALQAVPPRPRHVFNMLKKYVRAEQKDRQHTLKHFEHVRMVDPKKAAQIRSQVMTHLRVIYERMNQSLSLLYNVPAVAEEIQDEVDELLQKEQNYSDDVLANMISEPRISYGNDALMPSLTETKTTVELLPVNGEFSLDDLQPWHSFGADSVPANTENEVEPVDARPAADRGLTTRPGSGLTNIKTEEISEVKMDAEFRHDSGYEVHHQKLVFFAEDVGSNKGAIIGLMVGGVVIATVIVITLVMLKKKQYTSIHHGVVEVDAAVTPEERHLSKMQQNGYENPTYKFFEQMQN

## CC(C)Cc1cn(CCOCCOCCNC(=O)CCC(=O)O[C@H]2CC[C@@]3(C)C(=CC[C@H]4[C@@H]5C[C@@H]6O[C@]7(CC[C@@H](C)CO7)[C@@H](C)[C@@H]6[C@@]5(C)CC[C@@H]43)C2)nn1
MC65 [1]
  Activity: inactive

## COc1cc(/C=C/C(=O)/C(Cc2cn(CCCCC(=O)NCCOCCOCCOCC(=O)O[C@H]3CC[C@@]4(C)C(=CC[C@H]5[C@@H]6C[C@@H]7O[C@]8(CC[C@@H](C)CO8)[C@@H](C)[C@@H]7[C@@]6(C)CC[C@@H]54)C3)nn2)=C(O)/C=C/c2ccc(O)c(OC)c2)ccc1O
[2]
  Activity: >=80%
[3]
  Activity: Not Active
[4]
  Activity: Not Active
MC65 [5]
  Activity: inactive
MC65 [6]
  Activity: Active
MC65 [7]
  Activity: inactive
[8]
  inhibition: Dose-dependent effect
[9]
  inhibition: Dose-dependent effect
[10]
  EC50: 232 nM
[11]
  Activity: Not Active

## COc1cc(/C=C/C(=O)/C(Cc2cn(CCCCCCCC(=O)NCCOCCOCCOCC(=O)O[C@H]3CC[C@@]4(C)C(=CC[C@H]5[C@@H]6C[C@@H]7O[C@]8(CC[C@@H](C)CO8)[C@@H](C)[C@@H]7[C@@]6(C)CC[C@@H]54)C3)nn2)=C(O)/C=C/c2ccc(O)c(OC)c2)ccc1O
[2]
  Activity: >=80%
[10]
  EC50: 1040 nM

## CCCCCC(=O)O[C@H]1CC[C@@]2(C)C(=CC[C@@H]3[C@@H]4C[C@@H]5O[C@]6(CC[C@@H](C)CO6)[C@@H](C)[C@@H]5[C@@]4(C)CC[C@@H]32)C1
MC65 [1]
  Activity: inactive

## COC(=O)CCC(=O)NCCOCCOCCn1cc(C/C(C(=O)/C=C/c2ccc(O)c(OC)c2)=C(O)\C=C\c2ccc(O)c(OC)c2)nn1
MC65 [1]
  Activity: inactive

## C[C@@H]1CC[C@@]2(OC1)O[C@H]1C[C@H]3[C@@H]4CC=C5C[C@@H](O)CC[C@]5(C)[C@H]4CC[C@]3(C)[C@H]1[C@@H]2C
MC65 [1]
  Activity: inactive

## COc1cc(/C=C/C(=O)/C(Cc2cn(CCCCCCCCCC(=O)NCCOCCOCCOCC(=O)O[C@H]3CC[C@@]4(C)C(=CC[C@H]5[C@@H]6C[C@@H]7O[C@]8(CC[C@@H](C)CO8)[C@@H](C)[C@@H]7[C@@]6(C)CC[C@@H]54)C3)nn2)=C(O)/C=C/c2ccc(O)c(OC)c2)ccc1O
[10]
  EC50: 309 nM

## COc1cc(/C=C/C(=O)/C(Cc2cn(CCCCCC(=O)NCCOCCOCCOCC(=O)O[C@H]3CC[C@@]4(C)C(=CC[C@H]5[C@@H]6C[C@@H]7O[C@]8(CC[C@@H](C)CO8)[C@@H](C)[C@@H]7[C@@]6(C)CC[C@@H]54)C3)nn2)=C(O)/C=C/c2ccc(O)c(OC)c2)ccc1O
[2]
  Activity: >=80%
[10]
  EC50: 381 nM

## COc1cc(/C=C/C(=O)CC(=O)/C=C/c2ccc(O)c(OC)c2)ccc1O
MC65 [1]
  Activity: inactive

## COc1cc(/C=C/C(=O)/C(Cc2cn(CCCCCCCCCCCC(=O)NCCOCCOCCOCC(=O)O[C@H]3CC[C@@]4(C)C(=CC[C@H]5[C@@H]6C[C@@H]7O[C@]8(CC[C@@H](C)CO8)[C@@H](C)[C@@H]7[C@@]6(C)CC[C@@H]54)C3)nn2)=C(O)/C=C/c2ccc(O)c(OC)c2)ccc1O
[10]
  EC50: 4620 nM

## COc1cc(/C=C/C(=O)/C(Cc2cn(CCOCCOCCNC(=O)CCC(=O)O[C@H]3CC[C@@]4(C)C(=CC[C@H]5[C@@H]6C[C@@H]7O[C@]8(CC[C@@H](C)CO8)[C@@H](C)[C@@H]7[C@@]6(C)CC[C@@H]54)C3)nn2)=C(O)/C=C/c2ccc(O)c(OC)c2)ccc1O
MC65 [12]
  Activity: Active
[2]
  Activity: >=80%
[3]
  Activity: Not Active
[4]
  Activity: Not Active
MC65 [5]
  Activity: inactive
MC65 [7]
  Activity: inactive
[8]
  inhibition: Dose-dependent effect
[9]
  inhibition: Dose-dependent effect
[10]
  EC50: 112 nM
[11]
  Activity: Not Active
